Experimental data reported in ChEMBL document CHEMBL1938323, “Phenolic substances from Phagnalon rupestre protect against 2,4,6-trinitrochlorobenzene-induced contact hypersensitivity” (2011).
Active and inactive are the calls of the source. The rule behind the calls is not given here.

Experiments:
[1] = test system: RAW264.7; experiment: Antiinflammatory activity in mouse RAW264.7 cells assessed as inhibition of LPS-induced MMP9 expression at 25 uM by Western blotting relative to control; type: functional
In short: (§1)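 RAW 264.7 cells were plated at 2×10^5 cells/mL and switched to DMEM with 0.5% FBS when subconfluent. They were pretreated 1 h with compound (25, 50, 100 μM) or PBS vehicle, then given LPS 1 μg/mL. Cells were lysed after 24 h. MMP-9 was measured by Western blot, normalized to β-actin, with % inhibition versus control. Three experiments.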

[2] = species on record: Mus musculus; experiment: Antihypersensitivity activity against TNCB-induced contact hypersensitivity in BALB/c mouse ear assessed as decrease IL2 levels at 0.5 mg/ear measured after 72 hrs by ELISA relative to 24 hrs; type: functional
In short: (§2)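 Acute CHS: female BALB/c mice challenged with 1% TNCB (10 μL/ear). Topical treatment at 30 min, 24 h and 48 h: compounds 0.5 mg/ear, dexamethasone 0.025 mg/ear. Ears collected at 24 and 72 h and homogenized. Cytokines measured by ELISA in triplicate and expressed as pg/mL. n ≥4 animals; Dunnett's test versus control.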

[3] = test system: RAW264.7; experiment: Antiinflammatory activity in mouse RAW264.7 cells assessed as inhibition of LPS-induced MMP9 expression at 50 uM by Western blotting relative to control; type: functional; in short: as §1
[4] = species on record: Mus musculus; experiment: Antihypersensitivity activity against TNCB-induced acute contact hypersensitivity in BALB/c mouse ear assessed as inhibition of neutrophil infiltration by measuring MPO activity at 0.5 mg/ear measured after 72 hrs relative to control; type: functional
In short: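 Female BALB/c mice were challenged on both ears with 10 μL 1% TNCB in acetone. Test compounds (0.5 mg/ear in EtOH–H2O 8:2) or dexamethasone (0.025 mg/ear in acetone) were applied topically at 30 min, 24 h and 48 h. Ear tissue was taken at 24 or 72 h and homogenized in phosphate buffer with 0.5% HTAB. MPO was read by TMB/H2O2, 3 min at 37 °C, A630. n ≥5 ear samples.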

[5] = test system: Mus musculus; experiment: Antihypersensitivity against TNCB-induced contact hypersensitivity in BALB/c mouse ear assessed as inhibition of edema at 0.5 mg/ear applied tropically after 30 mins, 24 hrs and 48 hrs of TNCB challenge measured after 72 hrs relative to control; type: functional
In short: (§3)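 Female BALB/c mice (7–9 weeks) challenged on each ear with 10 μL 1% TNCB in acetone six days after sensitization. Compounds given at 0.5 mg/ear in EtOH–H2O 8:2 at 30 min, 24 h and 48 h. Ear thickness measured by micrometer at 24 and 72 h. Edema is inflamed minus naive thickness; inhibition versus control. Dunnett's test.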

[6] = test system: RAW264.7; experiment: Antiinflammatory activity in mouse RAW264.7 cells assessed as inhibition of LPS-induced MMP9 expression by Western blotting; type: functional, cell-based; in short: as §1
[7] = species on record: Mus musculus; experiment: Antihypersensitivity activity against TNCB-induced contact hypersensitivity in BALB/c mouse ear assessed as decrease IL1-beta levels at 0.5 mg/ear measured at 24 hrs by ELISA relative to control; type: functional; in short: as §2
[8] = species on record: Mus musculus; experiment: Antihypersensitivity activity against TNCB-induced contact hypersensitivity in BALB/c mouse ear assessed as decrease IL1-beta levels at 0.5 mg/ear measured at 72 hrs by ELISA relative to control; type: functional; in short: as §2
[9] = test system: RAW264.7; experiment: Antiinflammatory activity in mouse RAW264.7 cells assessed as inhibition of LPS-induced MMP9 expression at 100 uM by Western blotting relative to control; type: functional; in short: as §1
[10] = test system: Mus musculus; experiment: Antihypersensitivity activity against TNCB-induced atopic dermatitis in BALB/c mouse ear assessed as inhibition of ear thickness at 0.5 mg/ear applied topically three times per week 30 min TNCB post challenge measured on day 11 onwards; type: functional
In short: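 BALB/c mice sensitized with 10 μL 0.3% TNCB in acetone on both inner ears at day −7, then re-challenged at the same site three times per week over days 0–21. Ear thickness measured by digital micrometer. Edema is the difference between naive and inflamed ear thickness. Inhibition calculated relative to the control group.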

[11] = test system: Mus musculus; experiment: Antihypersensitivity against TNCB-induced contact hypersensitivity in BALB/c mouse ear assessed as inhibition of edema at 0.5 mg/ear applied […] after 30 mins, 24 hrs and 48 hrs of TNCB challenge measured after 24 hrs relative to control; type: functional; in short: as §3
[12] = species on record: Mus musculus; experiment: Antihypersensitivity activity against TNCB-induced contact hypersensitivity in BALB/c mouse ear assessed as decrease IL4 levels at 0.5 mg/ear measured after 24 to 72 hrs by ELISA; type: functional, organism-based; in short: as §2
[13] = species on record: Mus musculus; experiment: Antihypersensitivity activity against TNCB-induced contact hypersensitivity in BALB/c mouse ear assessed as decreased COX2 expression at 0.5 mg/ear after at 72 hrs by Western blotting relative to control; type: functional
[14] = species on record: Mus musculus; experiment: Antihypersensitivity activity against TNCB-induced contact hypersensitivity in BALB/c mouse ear assessed as decrease TNFalpha levels at 0.5 mg/ear measured at 24 hrs by ELISA relative to control; type: functional; in short: as §2
[15] = species on record: Mus musculus; experiment: Antihypersensitivity activity against TNCB-induced contact hypersensitivity in BALB/c mouse ear assessed as decreased COX2 expression at 0.5 mg/ear after at 24 hrs by Western blotting relative to control; type: functional
[16] = species on record: Mus musculus; experiment: Antihypersensitivity activity against TNCB-induced contact hypersensitivity in BALB/c mouse ear assessed as inhibition of MMP9 production at 0.5 mg/ear measured at 24 hrs by Western blot analysis relative to control; type: functional

| SMILES | inhibition at 25 µM [1] | fold change (FC) [2] | inhibition at 50 µM [3] | inhibition (INH) [4] | inhibition (INH) [5] | inhibition [6] | inhibition (INH) [7] | inhibition (INH) [8] | inhibition at 100 µM [9] | inhibition (INH) [10] | inhibition (INH) [11] | inhibition [12] | inhibition (INH) [13] | inhibition (INH) [14] | inhibition (INH) [15] | inhibition (INH) [16] |
| --- | --- | --- | --- | --- | --- | --- | --- | --- | --- | --- | --- | --- | --- | --- | --- | --- |
| CC(C)=CCc1cc(O)ccc1O[C@@H]1O[C@H](CO)[C@@H](O)[C@H](O)[C@H]1O | 10% | 2 | 72% | 43% | 50% | Dose-dependent effect | >50% | 60% | 86% | 30% | 53% | inactive |  |  |  |  |
| COC(=O)[C@]1(O)C[C@@H](OC(=O)/C=C/c2ccc(O)c(O)c2)[C@@H](O)[C@H](OC(=O)/C=C/c2ccc(O)c(O)c2)C1 | 26% | 2 | 85% |  |  | Dose-dependent effect | >50% | 60% | 90% |  | 45% | inactive | 29% | 39% | 49% | 41% |
